A selection: hits, their analogues and other compounds. The true share with any hit is near 1.2%.
HNF4A DNA FP: change in binding of human HNF4 alpha to DNA | P41235 | HNF4a-FITC DNA binding, fluorescence polarization, 1 h | activity change, % at 10 µM | actives 0.3% (n = 360,000); in the data active means activity change above about 30%, passing the limit was not always enough
Target sequence (P41235 whole entry, looked up): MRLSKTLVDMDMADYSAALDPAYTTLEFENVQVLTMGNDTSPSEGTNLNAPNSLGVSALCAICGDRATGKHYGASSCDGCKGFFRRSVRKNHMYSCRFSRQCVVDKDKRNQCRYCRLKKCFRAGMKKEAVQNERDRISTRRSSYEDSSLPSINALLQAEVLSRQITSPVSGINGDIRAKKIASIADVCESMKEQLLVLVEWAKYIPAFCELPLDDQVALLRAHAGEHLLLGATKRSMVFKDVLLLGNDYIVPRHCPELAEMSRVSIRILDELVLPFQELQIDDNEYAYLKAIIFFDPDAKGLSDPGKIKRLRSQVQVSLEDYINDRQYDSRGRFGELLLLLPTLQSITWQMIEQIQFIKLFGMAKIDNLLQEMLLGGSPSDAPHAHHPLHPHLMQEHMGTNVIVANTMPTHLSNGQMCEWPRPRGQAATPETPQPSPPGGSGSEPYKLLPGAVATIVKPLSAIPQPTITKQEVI
TPT1 inh: blocks Candida albicans tRNA 2'-phosphotransferase. recombinant caTPT1, FP RNA substrate dephosphorylation. inhibition, % at 5 µM. actives 0.81% (n = 300,000);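 active means inhibition above the mean of all tested compounds plus 3 SD, set per screening campaign, cut at about 24% in these data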
CSN deneddyl inh: inhibitors of human CSN-mediated cullin deneddylation; Q92905; inhibition, % at 12.5 µM; AID 651999; actives 0.38% (n = 360,000); Purified CSN, SCF-Nedd8-OG deneddylation, fluorescence polarization;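 active means pattern-corrected inhibition above about 35%, with an unprinted fluorescence ratio check between 0.5 and 1.5, limit read from the data, passing the limit was not always enough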
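assay system = purified human Csn5 enzyme expressed in HEK293T cells | amount = 0.24 nM enzyme | buffer or medium = Tris/NaCl/DTT buffer, pH 7.5 | reagent = 10 nM SCFSkp2-Nedd8OG | compound = one concentration, 12.5 µM, 0.25% DMSO | times = 90 min reaction at room temperature | signal = FP | read-out basis = % inhibition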
Rtt109 HAT inh: C. albicans Rtt109 histone acetyltransferase inhibition; inhibition, % at 34.9 µM; Q5AAJ8; purified Rtt109/Vps75, ThioGlo CoA-SH fluorescence, 4 h; actives 0.16% (n = 330,000);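 active means inhibition of at least 50% in every replicate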
caTPT1 confirm: confirmation of Candida albicans TPT1 inhibitors; shares compounds with TPT1 inh; recombinant caTPT1, fluorescence polarization, RNase T1 coupled; inhibition, % at 5 µM; actives 74% (n = 2,400); AID 2149;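 active means inhibition above the primary screen limit, the mean inhibition of all tested compounds plus 3 SD, cut at about 25% in these data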
RNase T1 counter: RNase T1 inhibition in TPT1 counter-screen; shares compounds with TPT1 inh; RNase T1 cleavage, fluorescence polarization, 1536-well; inhibition, % at 5 µM; actives 83% (n = 2,400); AID 2153;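 active means inhibition above the solvent-only control well mean plus 3 SD, limit set per screening run, cut at about 23% in these data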;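 further: inhibitors block cleavage so intact labeled substrate keeps polarization high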
Target sequence (P00651 whole entry, looked up): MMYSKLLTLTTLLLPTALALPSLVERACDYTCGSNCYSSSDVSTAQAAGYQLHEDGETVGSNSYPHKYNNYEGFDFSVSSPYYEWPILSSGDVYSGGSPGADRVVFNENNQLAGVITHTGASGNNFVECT
Hits are given with their value; . = inactive; / = no result shown; ! = a repeat was not active.

SMILES	HNF4A DNA FP	TPT1 inh	CSN deneddyl inh	Rtt109 HAT inh	caTPT1 confirm	RNase T1 counter
O=c1[nH]c(=O)n(-c2ccccc2F)c(O)c1/C=C1\C=Nc2ccccc21	.	56	.	.	.	29
O=C1NC(=O)N(c2ccccc2F)C(=O)/C1=C/c1cn(CC(=O)N2CCOCC2)c2ccccc12	/	28	/	/	.	.
CCN(CC)c1ccc(N=Cc2c(O)n(-c3ccc(OC)cc3)c(=O)[nH]c2=O)cc1	.	56	.	.	.	.
CCC(C)N1C(=O)/C(=C/c2ccc3c(c2)CCN3CCCCl)C(=O)NC1=S (centres undefined)	.	41	.	.	56	72
COC(=O)C1=Nc2ccccc2/C1=C\c1c(O)n(-c2cc(OC)ccc2OC)c(=O)[nH]c1=O	.	.	.	.	/	/
COc1ccc(CCn2c(O)c(C=Nc3ccc(NC(C)=O)cc3)c(=O)[nH]c2=O)cc1OC	.	.	38	.	/	/
O=c1ccc2cc3ccoc3c(O)c2o1	.	/	.	.	/	/
O=c1[nH]c(=O)n(Cc2ccco2)c(O)c1C=NCc1ccco1	.	.	.	/	/	/
CC1=NN(c2ccccc2)C(=O)C1/C=C1/C(=O)NC(=O)N(c2cc(C)cc(C)c2)C1=O (centres undefined)	.	29	.	.	32	50
CCC(=O)[C@@H](C)[C@@H](O)[C@H](C)C[C@@H](C)C1OC(=O)C[C@@]2(O)CC=C(C)C(O2)C(C)=CCCC[C@H](O[C@H]2C[C@@H](OC(N)=O)[C@H](O)[C@@H](C)O2)C=C[C@H](C)C[C@H]1C (some centres undefined)	.	/	.	/	/	/
CCOc1ccc(N2C(=O)/C(=C/c3ccco3)C(=O)NC2=S)cc1	.	47	.	.	.	.
COC(=O)C1=C(c2cc3ccccc3o2)C[C@@H]2CC[C@H]1N2C(=O)N1CCC(C)CC1	.	.	.	.	/	/
CCOC(=O)[C@]12Cc3cc(Cl)ccc3[C@H]1N(C(C)C)C(=O)c1ccccc12	.	/	.	/	/	/
N=C1c2ccccc2CN1CC(=O)c1ccccc1	.	.	.	.	/	/
CCCCN1C(=O)/C(=C\c2ccco2)C(=O)N(CCc2ccccc2)C1=O	.	43	.	.	.	.
O=c1ccc2c(O)c3ccoc3cc2o1	.	/	.	.	/	/
Cn1c(O)c(C=Nc2ccc(Br)cc2)c(=O)n(C)c1=O	.	.	.	.	/	/
O=c1cccc2n1C[C@@H]1C[C@@H]2CN(CC(O)c2ccc([N+](=O)[O-])cc2)C1 (some centres undefined)	.	/	.	.	/	/
O=Cc1c(C(=O)O)n(Cc2ccc(Cl)cc2)c2ccccc12	81	77	60	.	174	161
Cn1cccc1/C=C1/C(=O)NC(=O)N(Cc2ccc(F)cc2)C1=O	.	.	.	.	/	/
O=c1[nH]c(=S)[nH]c(O)c1N=Nc1ccc2c(c1)OCCO2	48	25	.	.	35	48
CCOC(=O)c1c(/N=C/C2C(=O)NC(=S)NC2=O)sc(C)c1C	/	.	/	/	/	/
CCN(CC)P(=O)(NC(=O)C(Cl)(Cl)Cl)N(CC)CC.[Cl-].[Cl-].[Cl-].[Nd+3]	53!	.	104!	.	/	/
COc1ccc(OCC(=O)N2CCN(C3CCC(c4ccccc4)CC3)CC2)cc1 (centres undefined)	.	.	.	.	/	/
COC(=O)C1=C(c2ccc(C(C)=O)cc2)C[C@@H]2CC[C@H]1N2C(=O)NC1Cc2ccccc2C1	.	/	.	.	/	/
SMILES	HNF4A DNA FP	TPT1 inh	CSN deneddyl inh	Rtt109 HAT inh	caTPT1 confirm	RNase T1 counter
O=C(COc1ccccc1)N1CCN(C2CCCC2)CC1	40	.	.	.	/	/
COc1ccccc1CNCCc1cccc(Cl)c1	.	/	.	/	/	/
c1nc2nc3c(c(N4CCNCC4)n2n1)CCCC3	/	.	/	/	/	/
N#C/C(=C\c1ccc(O)cc1)C(=O)O	.	/	.	.	/	/
O=c1[nH]c(=O)n(CC2CCCO2)c(O)c1/C=C1\C=Nc2ccccc21 (centres undefined)	.	37!	.	.	.	24
N#CC(C#N)=Cc1ccc(-c2ccccc2)o1	/	37	/	/	36	64
CCN(CC)c1ccc(/C=C2/C(=O)NC(=O)N(CC3CCCO3)C2=O)cc1 (centres undefined)	.	.	.	.	/	/
O=c1[nH]c(=O)n(Cc2ccccc2)c(O)c1C=NCCN1CCNCC1	.	.	.	.	/	/
CCN1C(=O)C(=Cc2ccc(C)s2)C(=O)N(CC)C1=S	.	31	.	.	.	.
COCCN(C(=O)COC(=O)Cc1ccccc1)c1c(N)n(Cc2ccccc2)c(=O)[nH]c1=O	.	.	.	.	/	/
Cc1cccc(-n2c(O)c(/C=C/C=Nc3ccccc3)c(=O)[nH]c2=O)c1	.	183	.	.	187	173
Cc1cccc(-n2c(/C=C/c3ccc([N+](=O)[O-])o3)nc3ccccc3c2=O)c1	.	40	.	.	56	52
NS(=O)(=O)c1ccc(-c2ccc(C=C3C(=O)NC(=S)NC3=O)o2)cc1	/	36	/	/	/	/
N=C1c2ccccc2CN1NC(=O)c1ccccc1	.	.	.	51	/	/
CC(C)C1C(C#N)=C(N)Oc2c1c(=O)oc1ccccc21 (centres undefined)	.	/	.	/	/	/
CSc1ncc(/C=C2/C(=O)NC(=O)N(c3ccc(Cl)cc3)C2=O)cn1	.	/	.	64	/	/
Cc1cc(C)c(-n2c(O)c(/C=N/NC(=O)c3ccncc3)c(=O)[nH]c2=O)c(C)c1	.	24	.	.	29	40
S=P(NCCSCc1ccccc1)(N1CC1)N1CC1	.	/	.	.	/	/
C[C@@H]1CN([C@H](C)CO)C(=O)CCCn2nncc2CO[C@@H]1CN(C)C(=O)Oc1cccc2ccccc12	.	/	.	/	/	/
CCOC(=O)[C@]12Cc3c(cc(OC)c(OC)c3OC)[C@H]1N(CCC(=O)OC)C(=O)c1ccccc12	.	/	.	/	/	/
NC1=NC(=O)N2CC12 (centres undefined)	.	/	.	.	/	/
COc1ccc(-n2c(O)c(/C=C3\C=Nc4ccc(Br)cc43)c(=O)[nH]c2=O)c(OC)c1	.	39	.	.	.	.
CCN1C(=O)NC(=O)/C(=C\c2cn(CC(=O)N3CCCC3)c3ccccc23)C1=O	.	.	.	.	/	/
C=CCN1C(=O)NC(=O)/C(=C/c2ccoc2)C1=O	.	106	.	.	.	.
N=Cc1c(O)n(-c2cccc(Cl)c2)c(=O)[nH]c1=O	.	.	.	.	/	/
SMILES	HNF4A DNA FP	TPT1 inh	CSN deneddyl inh	Rtt109 HAT inh	caTPT1 confirm	RNase T1 counter
Cc1ccccc1N1C(=O)NC(=O)/C(=C/c2ccc(N3CCOCC3)o2)C1=O	108	123	.	.	136	138
CC1=NN(c2ccccc2)C(=O)C1/C=C1\C(=O)NC(=O)N(c2cc(C)cc(C)c2)C1=O (centres undefined)	.	.	.	.	/	/
Cc1ccc2c(c1)C1C[N+](C)(CC(=O)c3ccc(Cl)cc3Cl)CCC1N2C(=O)c1ccc(F)cc1 (centres undefined)	.	/	.	57	/	/
O=C1NC(=O)C(=C/C=C/c2coc3ccc(Br)cc3c2=O)C(=O)N1	/	39	/	/	/	/
CN(C)C(=S)SSC(=S)N(C)C	.	.	.	154	/	/
COC(=O)C1=CCCN(C)C1	.	.	.	.	/	/
Cc1ccccc1-n1c(O)c(/C=N/c2nccs2)c(=O)[nH]c1=O	.	28!	.	.	.	26
COc1ccc(CN2CCN(c3ccccc3)CC2)c(C)c1C	.	.	.	.	/	/

Source: PubChem (several laboratories)
